{
  "source": "paper PMC3419923",
  "about": "(The EMBO Journal, 2012)",
  "system": "PepTSt",
  "assay": "Kinetics of proton-driven glycylsarcosine uptake in PepTSt proteoliposomes",
  "format": "biochemical, Streptococcus thermophilus",
  "settings": "proton-driven proteoliposome uptake, pH 6.5",
  "summary_of_the_method": "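PepTSt proteoliposomes (1:40 protein:lipid, extruded 400 nm) loaded with 20 mM KPi pH 6.50, 100 mM K acetate, 2 mM MgSO4. Diluted 1:50 into 20 mM NaPIPES […], 2 mM MgSO4, 10 μM valinomycin, giving an inside-negative potential that drives H+/peptide uptake. 3H peptide added at varying concentrations, 25°C. Quenched with ice-cold LiCl, filtered, counted, and converted to molar amounts via standard curves.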",
  "data": [
    {"substance": "glycylsarcosine", "values": [
      {"measurement": "maximal rate of uptake, Vmax", "value": 631, "unit": "nmol min^−1 mg^−1 PepTSt"}
    ]}
  ]
}
